The source made the active and inactive calls. The calls are words filed in the database; no cut-off is given here.
Tests used:
Candida dubliniensis = assay: Antifungal activity against Candida dubliniensis SM 26 clinical isolate assessed as concentration required to inhibit fungal growth after 24 hrs by TLC assay; type: functional
In short: (§1)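 Direct TLC bioautography: compound amounts from 50 to 1.56 μg applied to precoated TLC plates, overlaid with Mueller Hinton or Sabouraud agar inoculated with microorganism suspension (10⁵ cfu mL⁻¹). Plates incubated 24 h at 37 °C, then stained with aqueous 2,3,5-triphenyltetrazolium chloride (1 mg mL⁻¹). The lowest amount giving an inhibition zone was recorded; <50 μg counted active. Triplicate.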

Candida tropicalis = assay: Antifungal activity against Candida tropicalis ATCC 750 assessed as concentration required to inhibit fungal growth after 24 hrs by TLC assay; type: functional; in short: as §1
Cryptococcus neoformans = assay: Antifungal activity against Cryptococcus neoformans ATCC 28952 assessed as concentration required to inhibit fungal growth after 24 hrs by TLC assay; type: functional; in short: as §1
Candida albicans = assay: Antifungal activity against Candida albicans ATCC 10231 assessed as concentration required to inhibit fungal growth after 24 hrs by TLC assay; type: functional; in short: as §1
Saccharomyces cerevisiae = assay: Antifungal activity against Saccharomyces cerevisiae ATCC 2601 assessed as concentration required to inhibit fungal growth after 24 hrs by TLC assay; type: functional; in short: as §1
Staphylococcus aureus [1] = assay: Antibacterial activity against Staphylococcus aureus ATCC 6538p assessed as concentration required to inhibit bacterial growth after 24 hrs by TLC assay; type: functional; in short: as §1
Kocuria rhizophila [2] = assay: Antibacterial activity against Micrococcus luteus ATCC 9341 assessed as concentration required to inhibit bacterial growth after 24 hrs by TLC assay; type: functional; in short: as §1
Staphylococcus aureus [3] = assay: Antibacterial activity against Staphylococcus aureus ATCC 6538p assessed as growth inhibition at 50 to 1.56 ug after 24 hrs by TLC assay; type: functional; in short: as §1
Kocuria rhizophila [4] = assay: Antibacterial activity against Micrococcus luteus ATCC 9341 assessed as growth inhibition at 50 to 1.56 ug after 24 hrs by TLC assay; type: functional; in short: as §1
[5] = (§2) Antibacterial activity against Salmonella Setubal ATCC 19196 assessed as growth inhibition at 50 to 1.56 ug after 24 hrs by TLC assay; type: functional, Salmonella enterica subsp. enterica serovar Setubal; in short: as §1
Klebsiella pneumoniae [6] = assay: Antibacterial activity against Klebsiella pneumoniae ATCC 10031 assessed as growth inhibition at 50 to 1.56 ug after 24 hrs by TLC assay; type: functional; in short: as §1
Escherichia coli [7] = assay: Antibacterial activity against Escherichia coli ATCC 11103 assessed as growth inhibition at 50 to 1.56 ug after 24 hrs by TLC assay; type: functional; in short: as §1
[8] = tested on: Staphylococcus epidermidis; assay: Antibacterial activity against Staphylococcus epidermidis ATCC 12228 assessed as growth inhibition at 50 to 1.56 ug after 24 hrs by TLC assay; type: functional; in short: as §1
[9] = Antibacterial activity against Salmonella Setubal ATCC 19196 assessed as concentration required to inhibit bacterial growth after 24 hrs by TLC assay; type: functional, Salmonella enterica subsp. enterica serovar Setubal; in short: as §1
[10] = tested on: Staphylococcus epidermidis; assay: Antibacterial activity against Staphylococcus epidermidis ATCC 12228 assessed as concentration required to inhibit bacterial growth after 24 hrs by TLC assay; type: functional; in short: as §1
Escherichia coli [11] = assay: Antibacterial activity against Escherichia coli ATCC 11103 assessed as concentration required to inhibit bacterial growth after 24 hrs by TLC assay; type: functional; in short: as §1
Klebsiella pneumoniae [12] = assay: Antibacterial activity against Klebsiella pneumoniae ATCC 10031 assessed as concentration required to inhibit bacterial growth after 24 hrs by TLC assay; type: functional; in short: as §1
[13] = tested on: Salmonella enterica subsp. enterica serovar Setubal; assay: as §2; type: functional; in short: as §1

In the case of `CC[C@H](C)[C@H](NC(=O)[C@@H](NC(=O)[C@H](CC(C)C)N(C)C)[C@@H](Oc1ccc(C=O)cc1)c1ccccc1)C(=O)OC`, the Activity (Candida dubliniensis) is reported as under 50 µg, the Activity (Candida tropicalis) is reported as under 50 µg and the Activity (Cryptococcus neoformans) is reported as under 50 µg. For the same molecule, the Activity (Candida albicans) was under 50 µg, the Activity (Saccharomyces cerevisiae) was under 50 µg and the Activity (Staphylococcus aureus [1]) was under 50 µg. It also gave an Activity (Kocuria rhizophila [2]) of under 50 µg, an Activity (Staphylococcus aureus [3]) of under 50 µg and an Activity (Kocuria rhizophila [4]) of under 50 µg. For the same molecule, the Activity [5] was under 50 µg, the Activity (Klebsiella pneumoniae [6]) was under 50 µg and the Activity (Escherichia coli [7]) was under 50 µg. It also gave an Activity [8] of under 50 µg, an Activity [9] of under 50 µg and an Activity [10] of under 50 µg. For the same molecule, the Activity (Escherichia coli [11]) was under 50 µg and the Activity (Klebsiella pneumoniae [12]) was under 50 µg.

For `CC[C@H](C)[C@H](NC(=O)[C@H](NC(=O)[C@H](CC(C)C)N(C)C)[C@H](Oc1ccc(C=O)cc1)c1ccccc1)C(=O)OC`, the Activity (Candida dubliniensis) was under 50 µg, the Activity (Candida tropicalis) was under 50 µg and the Activity (Cryptococcus neoformans) was under 50 µg. It also gave an Activity (Candida albicans) of under 50 µg, an Activity (Saccharomyces cerevisiae) of under 50 µg and an Activity (Staphylococcus aureus [1]) of under 50 µg. The Activity (Kocuria rhizophila [2]) was under 50 µg, the “growth inhibition (GI)” value (Staphylococcus aureus [3]) was “inactive” and the “growth inhibition (GI)” value (Kocuria rhizophila [4]) was “inactive”. For the same molecule, the “growth inhibition (GI)” value [13] was “inactive”, the “growth inhibition (GI)” value (Klebsiella pneumoniae [6]) was “inactive” and the “growth inhibition (GI)” value (Escherichia coli [7]) was “inactive”. The “growth inhibition (GI)” value [8] was “inactive”, the Activity [9] was under 50 µg and the Activity [10] was under 50 µg. For the same molecule, the Activity (Escherichia coli [11]) was under 50 µg and the Activity (Klebsiella pneumoniae [12]) was under 50 µg.

With `CC[C@H](C)[C@H](NC(=O)[C@H](NC(=O)[C@H](CC(C)C)NC(=O)OCc1ccccc1)[C@@H](O)c1ccccc1)C(=O)OC` (mixture of isomers) the Activity (Candida dubliniensis) was under 50 µg, the Activity (Candida tropicalis) was under 50 µg and the Activity (Cryptococcus neoformans) was under 50 µg. For the same molecule, the Activity (Candida albicans) was under 50 µg, the Activity (Saccharomyces cerevisiae) was under 50 µg and the Activity (Staphylococcus aureus [1]) was under 50 µg. For the same molecule, the Activity (Kocuria rhizophila [2]) was under 50 µg, the Activity [9] was under 50 µg and the Activity [10] was under 50 µg. For the same molecule, the Activity (Escherichia coli [11]) was under 50 µg and the Activity (Klebsiella pneumoniae [12]) was under 50 µg.

With `COC(=O)[C@H](Cc1ccccc1)NC(=O)[C@H](NC(=O)[C@@H](N)CC(C)C)[C@@H](O)c1ccccc1` (mixture of isomers) the Activity (Candida dubliniensis) was under 50 µg, the Activity (Candida tropicalis) was under 50 µg and the Activity (Cryptococcus neoformans) was under 50 µg. For the same molecule, the Activity (Candida albicans) was under 50 µg, the Activity (Saccharomyces cerevisiae) was under 50 µg and the Activity (Staphylococcus aureus [1]) was under 50 µg. It also gave an Activity (Kocuria rhizophila [2]) of under 50 µg, an Activity [9] of under 50 µg and an Activity [10] of 3.1 µg. The Activity (Escherichia coli [11]) was 12.5 µg and the Activity (Klebsiella pneumoniae [12]) was under 50 µg.

In the case of `COC(=O)[C@H](CC(C)C)NC(=O)[C@H](NC(=O)[C@H](CC(C)C)N(C)C)[C@@H](O)c1ccccc1` (mixture of isomers), the Activity (Candida dubliniensis) is reported as under 50 µg, the Activity (Candida tropicalis) is reported as under 50 µg and the Activity (Cryptococcus neoformans) is reported as under 50 µg. It also gave an Activity (Candida albicans) of under 50 µg, an Activity (Saccharomyces cerevisiae) of under 50 µg and an Activity (Staphylococcus aureus [1]) of under 50 µg. The Activity (Kocuria rhizophila [2]) was under 50 µg, the Activity [9] was under 50 µg and the Activity [10] was under 50 µg. It also gave an Activity (Escherichia coli [11]) of under 50 µg and an Activity (Klebsiella pneumoniae [12]) of under 50 µg.

With `CC[C@H](C)[C@H](NC(=O)[C@H](NC(=O)[C@H](CC(C)C)N(C)C)[C@@H](O)c1ccccc1)C(=O)OC` (mixture of isomers) the Activity (Candida dubliniensis) was under 50 µg, the Activity (Candida tropicalis) was under 50 µg and the Activity (Cryptococcus neoformans) was under 50 µg. For the same molecule, the Activity (Candida albicans) was under 50 µg, the Activity (Saccharomyces cerevisiae) was under 50 µg and the Activity (Staphylococcus aureus [1]) was under 50 µg. For the same molecule, the Activity (Kocuria rhizophila [2]) was under 50 µg, the Activity [9] was under 50 µg and the Activity [10] was under 50 µg. For the same molecule, the Activity (Escherichia coli [11]) was under 50 µg and the Activity (Klebsiella pneumoniae [12]) was under 50 µg.

Work on `COC(=O)[C@H](CC(C)C)NC(=O)[C@@H]([C@@H](O)c1ccccc1)N1CN(C)[C@@H](CC(C)C)C1=O` (mixture of isomers) yielded an Activity (Candida dubliniensis) of under 50 µg, an Activity (Candida tropicalis) of under 50 µg and an Activity (Cryptococcus neoformans) of under 50 µg. The Activity (Candida albicans) was under 50 µg, the Activity (Saccharomyces cerevisiae) was under 50 µg and the Activity (Staphylococcus aureus [1]) was under 50 µg. The Activity (Kocuria rhizophila [2]) was under 50 µg, the Activity [9] was under 50 µg and the Activity [10] was under 50 µg. For the same molecule, the Activity (Escherichia coli [11]) was under 50 µg and the Activity (Klebsiella pneumoniae [12]) was under 50 µg.

In the case of `COC(=O)[C@H](Cc1ccccc1)NC(=O)[C@@H](NC(=O)[C@H](CC(C)C)N(C)C)[C@@H](Oc1ccc(C=O)cc1)c1ccccc1` (mixture of isomers), the Activity (Candida dubliniensis) is reported as under 50 µg, the Activity (Candida tropicalis) is reported as under 50 µg and the Activity (Cryptococcus neoformans) is reported as under 50 µg. For the same molecule, the Activity (Candida albicans) was under 50 µg, the Activity (Saccharomyces cerevisiae) was under 50 µg and the Activity (Staphylococcus aureus [1]) was under 50 µg. For the same molecule, the Activity (Kocuria rhizophila [2]) was under 50 µg, the Activity (Staphylococcus aureus [3]) was under 50 µg and the Activity (Kocuria rhizophila [4]) was under 50 µg. It also gave an Activity [5] of under 50 µg, an Activity (Klebsiella pneumoniae [6]) of under 50 µg and an Activity (Escherichia coli [7]) of under 50 µg. The Activity [8] was under 50 µg, the Activity [9] was under 50 µg and the Activity [10] was under 50 µg. It also gave an Activity (Escherichia coli [11]) of under 50 µg and an Activity (Klebsiella pneumoniae [12]) of under 50 µg.

Molecule `COC(=O)[C@H](Cc1ccccc1)NC(=O)[C@H](NC(=O)[C@H](CC(C)C)N(C)C)[C@H](Oc1ccc(C=O)cc1)c1ccccc1` (mixture of isomers) has an Activity (Candida dubliniensis) of under 50 µg, an Activity (Candida tropicalis) of under 50 µg and an Activity (Cryptococcus neoformans) of under 50 µg. For the same molecule, the Activity (Candida albicans) was under 50 µg, the Activity (Saccharomyces cerevisiae) was under 50 µg and the Activity (Staphylococcus aureus [1]) was under 50 µg. The Activity (Kocuria rhizophila [2]) was under 50 µg, the “growth inhibition (GI)” value (Staphylococcus aureus [3]) was “inactive” and the “growth inhibition (GI)” value (Kocuria rhizophila [4]) was “inactive”. The “growth inhibition (GI)” value [13] was “inactive”, the “growth inhibition (GI)” value (Klebsiella pneumoniae [6]) was “inactive” and the “growth inhibition (GI)” value (Escherichia coli [7]) was “inactive”. The “growth inhibition (GI)” value [8] was “inactive”, the Activity [9] was under 50 µg and the Activity [10] was under 50 µg. It also gave an Activity (Escherichia coli [11]) of under 50 µg and an Activity (Klebsiella pneumoniae [12]) of under 50 µg.

In the case of `COC(=O)[C@H](CC(C)C)NC(=O)[C@H](NC(=O)[C@H](CC(C)C)NC(=O)OCc1ccccc1)[C@@H](O)c1ccccc1` (mixture of isomers), the Activity (Candida dubliniensis) is reported as under 50 µg, the Activity (Candida tropicalis) is reported as under 50 µg and the Activity (Cryptococcus neoformans) is reported as under 50 µg. For the same molecule, the Activity (Candida albicans) was under 50 µg, the Activity (Saccharomyces cerevisiae) was under 50 µg and the Activity (Staphylococcus aureus [1]) was under 50 µg. The Activity (Kocuria rhizophila [2]) was under 50 µg, the Activity [9] was under 50 µg and the Activity [10] was under 50 µg. For the same molecule, the Activity (Escherichia coli [11]) was under 50 µg and the Activity (Klebsiella pneumoniae [12]) was under 50 µg.

`COC(=O)[C@H](Cc1ccccc1)NC(=O)[C@H](NC(=O)[C@H](CC(C)C)NC(=O)OCc1ccccc1)[C@@H](O)c1ccccc1` (mixture of isomers) gave an Activity (Candida dubliniensis) of under 50 µg, an Activity (Candida tropicalis) of under 50 µg and an Activity (Cryptococcus neoformans) of under 50 µg. The Activity (Candida albicans) was under 50 µg, the Activity (Saccharomyces cerevisiae) was under 50 µg and the Activity (Staphylococcus aureus [1]) was under 50 µg. The Activity (Kocuria rhizophila [2]) was under 50 µg, the Activity [9] was under 50 µg and the Activity [10] was under 50 µg. For the same molecule, the Activity (Escherichia coli [11]) was under 50 µg and the Activity (Klebsiella pneumoniae [12]) was under 50 µg.

Source: ChEMBL document CHEMBL2407049, “Cyclopeptide alkaloids: stereochemistry and synthesis of the precursors of discarines C and D and myrianthine A” (2013)
